Published values collected from several papers.
Each line is one published result; the experiments were not run side by side.
Target: Ephrin type-B receptor 4 (EPHB4, Homo sapiens, UniProt P54760)
Residues used in one study (P54760 16-987): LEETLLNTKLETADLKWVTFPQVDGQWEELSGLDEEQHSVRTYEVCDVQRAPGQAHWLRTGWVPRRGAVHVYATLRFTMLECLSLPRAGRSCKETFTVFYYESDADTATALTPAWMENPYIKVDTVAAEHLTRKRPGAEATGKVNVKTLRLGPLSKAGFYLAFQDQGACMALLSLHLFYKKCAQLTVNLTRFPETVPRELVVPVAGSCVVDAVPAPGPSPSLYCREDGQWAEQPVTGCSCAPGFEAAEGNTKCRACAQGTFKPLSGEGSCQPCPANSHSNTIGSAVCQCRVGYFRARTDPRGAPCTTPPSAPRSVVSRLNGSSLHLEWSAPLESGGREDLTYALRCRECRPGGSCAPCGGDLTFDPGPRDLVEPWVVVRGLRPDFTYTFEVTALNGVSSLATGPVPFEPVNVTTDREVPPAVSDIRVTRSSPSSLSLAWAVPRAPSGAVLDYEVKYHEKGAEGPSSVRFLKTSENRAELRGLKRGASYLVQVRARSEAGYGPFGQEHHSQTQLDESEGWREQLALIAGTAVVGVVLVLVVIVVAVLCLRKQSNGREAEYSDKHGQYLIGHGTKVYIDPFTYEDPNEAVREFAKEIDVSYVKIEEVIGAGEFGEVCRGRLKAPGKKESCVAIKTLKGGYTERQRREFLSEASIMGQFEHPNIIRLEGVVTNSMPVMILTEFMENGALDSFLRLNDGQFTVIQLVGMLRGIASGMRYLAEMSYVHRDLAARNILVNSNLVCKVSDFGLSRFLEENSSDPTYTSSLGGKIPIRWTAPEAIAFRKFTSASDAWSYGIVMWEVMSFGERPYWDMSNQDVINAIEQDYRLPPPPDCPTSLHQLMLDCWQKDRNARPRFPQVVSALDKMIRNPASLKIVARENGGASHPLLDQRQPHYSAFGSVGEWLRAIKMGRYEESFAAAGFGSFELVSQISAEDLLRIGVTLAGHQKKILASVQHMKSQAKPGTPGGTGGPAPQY

Structure (SMILES)	observed	technique	concentration	remaining binding
CNC(=O)[C@@H]1CC[C@@H](n2c(-c3ccc4cnccc4c3)nc3ccc(C(=O)NCc4cccc(C(N)=O)c4)cc32)C1	binding	competition with immobilised ligand	1 µM	100%
C=CC(=O)N1CCC(C(=O)NCC(=O)N2CCN(c3nc(-c4cnc(N)nc4C(F)F)nc(N4CCOCC4)n3)CC2)CC1	binding	competition with immobilised ligand	1 µM	100%
CCN1CCN(Cc2ccc(C(=O)Nc3ccc(C)c(Oc4ccc5c(c4)CC(=O)N5)c3)cc2C(F)(F)F)CC1	binding	competition with immobilised ligand	1 µM	90%
CC1CCCN1c1nccc(-c2cnn3ncccc23)n1 (stereo not drawn)	binding		1 µM	100%
O=C(c1ccc(Nc2ncc(Cl)c(-c3cc4ccccc4s3)n2)cc1)N1CCC(N2CCCC2)CC1	binding	competition with immobilised ligand	1 µM	65%
COc1ncc2cc3ccccc3nc2c1C#N	cell-free assay	competition with immobilised ligand	5 µM	100%
O=C(O)[C@@H]1[C@@H](Cn2nnc3ccccc3c2=O)CC[C@H]1C(=O)c1ccc(OCCC2CCOCC2)cc1	cell-free assay	competition with immobilised ligand	1 µM	100%
F[C@@H]1CCN(c2nccc(-c3cnn4ncccc34)n2)C1	binding		1 µM	90%
O=C(NCCCN1CCOCC1)c1ccc(Nc2nccc(-c3cc4ccccc4s3)n2)cc1	binding	competition with immobilised ligand	1 µM	78%
CCCCN(CCCC)C(=O)CN1C[C@@H](c2cc(OC)c3c(c2)OCO3)[C@H](C(=O)O)[C@H]1CC(C)(C)CCC	cell-free assay	competition with immobilised ligand	1 µM	98.5%
C[C@@H]1CCN(c2nccc(-c3cnn4ncccc34)n2)C1	binding		1 µM	100%
CN(C)C(=O)Cn1cc(-c2nc(C3(c4ccc(-c5cnc(N)nc5)cc4)CC3)no2)cn1	cell-free assay	competition with immobilised ligand	1 µM	100%
O=C(Nc1c[nH]nc1C(=O)NC1CCNCC1)c1cc(F)cc(F)c1	binding	competition with immobilised ligand	1 µM	100%
O=C(c1ccc(Nc2ncc(Cl)c(-c3ccc(Cl)s3)n2)cc1)N1CCC(N2CCCC2)CC1	binding	competition with immobilised ligand	1 µM	67%
CN(c1nccc(-c2cnn3ncccc23)n1)C1CC1	binding		1 µM	100%
O=c1nc(-c2ccccn2)sc2ccccc12	cell-free assay	competition with immobilised ligand	1 µM	100%
C[C@@H](c1ccc(-n2cnc3c(N)ncnc32)cc1)N1CCc2nn(C)c(Cc3ccccc3)c2C1=O	binding	competition with immobilised ligand	0.1 µM	95%
c1cnn2ncc(-c3ccnc(N4CCC45COC5)n3)c2c1	binding		1 µM	92%
C[C@@H]1CN(c2cc(-c3n[nH]c4ccc(OC5(C)CC5)cc34)ncn2)C[C@H](C)O1	cell-free assay	competition with immobilised ligand	0.1 µM	79%
CN(CCCC(F)(F)F)c1nccc(-c2cnn3ncccc23)n1	binding		1 µM	93%
Cc1noc([C@H]2C[C@@H](c3ccc(C(F)(F)F)cc3)CN(C(=O)N3CCS(=O)(=O)C3)C2)n1	cell-free assay	competition with immobilised ligand	1 µM	100%
